# Source: PubChem BioAssay
# HTRA1 inhibitor: blocks human HTRA1 serine peptidase; recombinant HTRA1, FP-rhodamine activity-based probe, fluorescence polarization; inhibition, % at 5.96 µM; hit rate 0.5% among 340,000; AID 504803; in the data active = inhibition above about 36%;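 note: 0% = enzyme with DMSO and 100% = wells lacking enzyme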
# Target sequence (Q92743 whole entry, looked up): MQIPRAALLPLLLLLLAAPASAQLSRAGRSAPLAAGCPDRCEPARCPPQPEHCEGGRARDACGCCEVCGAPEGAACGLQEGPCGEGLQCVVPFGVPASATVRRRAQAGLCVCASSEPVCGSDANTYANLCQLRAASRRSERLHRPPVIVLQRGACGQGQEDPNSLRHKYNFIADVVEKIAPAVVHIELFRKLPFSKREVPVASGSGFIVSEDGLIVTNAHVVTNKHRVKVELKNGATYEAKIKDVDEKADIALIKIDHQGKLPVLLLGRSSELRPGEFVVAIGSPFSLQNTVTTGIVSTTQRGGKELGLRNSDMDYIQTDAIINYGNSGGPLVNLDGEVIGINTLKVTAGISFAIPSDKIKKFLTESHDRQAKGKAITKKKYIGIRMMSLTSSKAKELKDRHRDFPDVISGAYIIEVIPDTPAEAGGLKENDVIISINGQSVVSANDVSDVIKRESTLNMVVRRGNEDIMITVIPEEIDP
# TCR-CD3 inh: blocks the human TCR-CD3 interaction; AID 651800; hit rate 0.37% among 360,000; inhibition, % at 9.4 µM; TAMRA-labeled TCR probe fluorescence, biochemical; in the data active = inhibition above about 19%;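 note: recombinant mutant TCR 2C K166C tagged with TAMRA read by polarization; 0% = receptor in buffer alone and 100% = receptor with positive control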
# ABHD4 inh: inhibitors of mouse ABHD4 | Q8VD66 | purified mABHD4, FP-Rh probe fluorescence polarization | inhibition, % at 8.92 µM | hit rate 0.54% among 370,000 | AID 720543;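 active = inhibition exceeding the mean over every tested compound plus 3 SD, cut at about 30% in these data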;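 note: 0% = plate median of compound wells and 100% = S159A mutant with DMSO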
#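 System: mouse ABHD4 enzyme, wild type / Medium: HEPES pH 7.0, NaCl, Pluronic buffer / Reagent: FP-Rh activity-based fluorescent probe / Control set: S159A mutant high control, sample median low control / Detection: fluorescence polarization with parallel and perpendicular emission, 525/598 nm / Schedule: 45 min + 60 min at 25 °C / Compound dosing: 8.92 µM, single dose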
# SIAE primary: human SIAE inhibition, primary screen; AID 1053197; SIAE FP-Rh probe binding, fluorescence polarization; Q9HAT2; inhibition, % at 9.66 µM; hit rate 0.69% among 370,000;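 active = inhibition above a cutoff: mean of compounds within the control limits plus 3 SD of those, cut at about 17% in these data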;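 note: 0% = plate median of compound wells and 100% = probe without SIAE protein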
# PRMT1 FP inh: inhibitors of human PRMT1. recombinant PRMT1, activity-based probe fluorescence polarization. inhibition, % at 2.79 µM. hit rate 1.3% among 370,000. AID 652257;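 active = inhibition above about 21% made by adding two undisclosed values, limit read from the data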
# rCAG RNA binder: molecules binding r(CAG) RNA repeats. r(CAG) RNA repeat, TO-PRO-1 dye displacement fluorescence. inhibition, % at 3 µM. hit rate 1.3% among 370,000. AID 651821;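 active = inhibition above the plate cutoff, the mean of all test compounds on that plate plus 3 SD, cut at about 35% in these data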;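 note: 0% = DMSO alone and 100% = 100 µM mitoxantrone as full dye displacement; higher means more dye released from RNA so lower well fluorescence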
# SIAE inh conf: human SIAE inhibition, confirmation. shares compounds with SIAE primary. SIAE FP-Rh activity-based probe, fluorescence polarization. inhibition, % at 9.66 µM. hit rate 13% among 2,300;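 active = mean inhibition of the replicates above the hit cutoff set in the primary screen, cut at about 17% in these data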;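 note: 0% = SIAE with DMSO and probe and 100% = probe without SIAE; inhibitors lower polarization as more probe stays unbound to SIAE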
# * hit, by the source's call; . = not tested or not shown. Compounds with a hit are over-represented: about 3.5% of the library has one in this group of screens.
SMILES,HTRA1 inhibitor,TCR-CD3 inh,ABHD4 inh,SIAE primary,PRMT1 FP inh,rCAG RNA binder,SIAE inh conf
O=C(C1CCC(CNc2nc(=S)[nH]c3ccccc23)CC1)N1CCN(c2ccc(F)cc2)CC1 (stereo not drawn),-7,-2,-2,20*,0,6,-12
CC1(OC(=O)C2CCCC2)C(=O)C=C2C=C(c3ccsc3)N(C3CC3)C=C2C1=O (stereo not drawn),20,-3,12,11,7,3,.
COc1cc(-n2c(C)nc3cc(C(=O)N4CC(C)CC(C)C4)ccc32)cc(OC)c1OC (stereo not drawn),.,.,-9,0,-5,-1,.
CCCC1CCC2(CCC(=O)N2CCSc2ccccc2)CC1 (stereo not drawn),.,.,1,0,-4,2,.
Cc1cc(C)nc(SCC(=O)NN=Cc2ccc(C)o2)n1,0,-6,8,18*,3,3,6
CC1Cc2nc(SCC(=O)NCc3ccccc3)n(Cc3ccccc3)c(=O)c2S1 (stereo not drawn),-4,2,5,17*,0,2,2
COC(=O)c1cc(-c2ccc(F)cc2OCc2ccccc2)c(=O)n2c1CCC2,.,.,-8,7,-6,0,.
COc1ccc(N=C2S/C(=C\c3ccc(N4CCOCC4)o3)C(=O)N2CCc2c[nH]c3ccccc23)cc1,7,.,.,.,.,.,.
CCn1c(=O)c(C(=O)Nc2ncccc2C)c(O)c2ccccc21,-23,1,-3,-4,-2,-1,.
N#Cc1ccc(-c2nc3ccc(Br)cn3c2Cc2ccsc2)cc1,.,5,3,3,4,15,.
CN1CCN(C(=O)c2cccc(-c3cc(O)c4ncccc4c3)c2)CC1,25,0,8,5,-3,-6,.
COC(=O)C1CCCCN1C(=O)c1ccc2oc(C(C)C)nc2c1 (stereo not drawn),1,0,3,17*,1,-7,6
COc1ccc(N2CC(=O)N(c3ccc(OC)c(OC)c3)CC2=O)cc1OC,2,5,1,19*,-4,-2,-3
Cn1cnc([N+](=O)[O-])c1Oc1cccc2ccccc12,9,0,6,-2,5,3,.
Cc1ccccc1C(=O)/C=C1\NC(=O)CS1,1,-3,0,17*,-1,1,2
CCN(CC)c1ccc(NC(=O)c2ccc3c(c2)OCO3)c(C)c1,1,2,3,20*,-5,2,-5
O=C(N[C@H](Cc1ccccc1)C(=O)NCc1ccccn1)[C@H]1O[C@@H](n2ccc(=O)[nH]c2=O)[C@H](O)[C@@H]1O,.,-1,-1,-3,-1,0,.
O=C(CSc1nnc(-c2cccc(S(=O)(=O)N3CCCC3)c2)n1-c1ccccc1)Nc1ccc(C(=O)O)cc1,3,-3,-8,-2,-1,9,.
COc1ccc(OC)c(S(=O)(=O)N2CCC(C(=O)NCC3COCCO3)CC2)c1 (stereo not drawn),.,.,1,4,-1,0,.
Cc1[nH]c2ccccc2c1CC(=O)Nc1ccc(Nc2ccncc2)cc1,.,-1,3,34*,-6,9,25*
COc1ccc(NC(=O)CSc2nc3nc(-c4cccs4)cc(C(F)(F)F)c3c(=O)[nH]2)c(OC)c1,-12,6,2,0,-2,19,.
Cc1ccc(S(=O)(=O)N(C)C)cc1NC(=O)c1sccc1Cl,-1,0,-2,17*,-2,-2,-2
Cc1cc(C)c2c(c1)/C(=N/NC(=S)Nc1ccc(F)cc1)CCC2,3,6,12,20*,-2,6,4
CC(=O)Nc1ccc(S(=O)(=O)N2CCCC3CCCCC32)cc1 (stereo not drawn),-7,-4,-7,22*,1,0,-3
CCOc1ccc(C(NC(=O)/C=C/c2ccco2)c2ccc(OC)c(OC)c2)cc1 (stereo not drawn),-20,3,-12,-8,6,5,.
SMILES,HTRA1 inhibitor,TCR-CD3 inh,ABHD4 inh,SIAE primary,PRMT1 FP inh,rCAG RNA binder,SIAE inh conf
CC1(C(=O)O)CCCN1C(=O)c1ccc(Cl)cc1Cl (stereo not drawn),.,-6,1,-5,4,0,.
CC(C)(Oc1ccc(Cl)cc1)C(=O)O/N=C(\N)c1ccncc1,-7,2,-1,18*,0,-2,1
COC(=O)C1=C(C(=O)OC)C2(OC1c1ccccc1C)C(=O)c1ccccc1C2=O (stereo not drawn),-5,2,-3,19*,-1,10,-7
COc1ccc(Cl)cc1Nc1nc(-c2sc(NC(=O)C(C)(C)C)nc2C)cs1,-1,-1,16,2,0,34,.
Cc1[nH]c(-c2ccc3c(c2)OCO3)nc1C(=O)O,0,-4,5,2,-1,3,.
CC(=O)N1[C@@H](CO)[C@@H](c2ccc(-c3cccc(F)c3)cc2)[C@@H]1CNCC1CCC1,.,.,3,-9,2,5,.
CC(=O)c1c(C)[nH]c(C(=O)Nc2ccc(N3CCCCCC3)cc2)c1C,15,2,29,26*,3,5,10
O=C(Cc1cccs1)NCCN1CCOCC1,4,2,-3,22*,-2,2,1
CCCn1c(=O)[nH]c(=O)c2c1nc(-c1ccc(OC)c(Br)c1)n2CCOC,-3,-1,-8,21*,-4,-4,-17
C=CCN(C)C(C#CCCCC)c1ccccc1 (stereo not drawn),.,.,1,3,2,.,.
Cc1ccc(NCc2ccccc2O)cc1,4,5,-10,1,0,3,.
CC[C@H](CCCc1ccc(OC)cc1)CCC(=O)N1CCOCC1,.,.,3,-4,3,0,.
COC(=O)COc1ccc(-c2nn(C)c(=O)c3ccccc23)cc1,3,0,-3,20*,0,3,2
Cc1c2ccccc2cc[n+]1CCCS(=O)(=O)[O-],1,3,-5,-5,0,2,.
C=CCNC(=S)N/N=C/c1ccc(-c2ccc(OC)cc2)o1,-8,3,14,19*,5,5,2
COc1ccc2c(c1)CCc1sc(NC(=O)c3ccc(C)cc3)nc1-2,-9,4,10,18*,-2,5,1
COC(=O)c1cn(C)c2ccc(S(=O)(=O)N(C)C3CCCCC3)cc2c1=O,3,-6,4,20*,-2,1,-4
NC(=O)c1ccc(NC(=O)COC(=O)c2ccccc2SCC(=O)N2CCCC2)cc1,2,8,4,-2,9,2,.
